PLK1 inh: PLK1 (human) kinase inhibition | inhibition, % at 10 µM | 97,000 compounds, 0.53% hits | recombinant PLK1 kinase, TR-FRET peptide phosphorylation | P53350;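 active means inhibition of 50% or more in the single-concentration screen; inactive means inhibition below 50%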
Target sequence (P53350 whole entry, looked up): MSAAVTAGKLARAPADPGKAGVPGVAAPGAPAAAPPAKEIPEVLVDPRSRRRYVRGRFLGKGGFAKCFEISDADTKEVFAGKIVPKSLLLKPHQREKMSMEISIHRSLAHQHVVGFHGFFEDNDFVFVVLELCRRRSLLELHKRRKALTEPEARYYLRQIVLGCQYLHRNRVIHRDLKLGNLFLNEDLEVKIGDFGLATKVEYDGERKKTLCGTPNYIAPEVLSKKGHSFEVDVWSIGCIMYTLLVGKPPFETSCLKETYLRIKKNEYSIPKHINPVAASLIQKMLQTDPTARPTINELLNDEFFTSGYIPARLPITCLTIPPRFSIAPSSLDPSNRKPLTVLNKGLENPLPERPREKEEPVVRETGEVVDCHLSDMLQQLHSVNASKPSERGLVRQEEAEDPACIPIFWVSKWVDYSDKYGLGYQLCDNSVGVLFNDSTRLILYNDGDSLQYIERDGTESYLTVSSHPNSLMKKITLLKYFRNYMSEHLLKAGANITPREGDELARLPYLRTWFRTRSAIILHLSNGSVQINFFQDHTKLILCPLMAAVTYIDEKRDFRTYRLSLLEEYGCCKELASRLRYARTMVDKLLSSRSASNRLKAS
Cav32 inh: blocks human Cav3.2 T-type calcium channel. B-score at 10 µM. Cav3.2-expressing cells, Fluo-4 calcium fluorescence FDSS; active compounds read low. 100,000 compounds, 4% hits. O95180;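 active means single-dose well whose peak fluorescence ratio is a statistical outlier from its plate by either plate-standardised score or position-corrected B-score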
EphB4 antag: EphB4-ephrin-B2 interaction antagonism; EphB4 LBD / TNYL-RAW-Alexa532 peptide, fluorescence polarization; inhibition, % at 7 µM; AID 720; 97,000 compounds, 0.15% hits; P54760;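 active means inhibition above the screen-wide mean inhibition plus 3 SD, cut at about 15% in these data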
Plk1 PBD FP: Plk1 (human) PBD binding inhibition. Plk1 PBD phosphopeptide binding, fluorescence polarization. inhibition, %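 (tested at about 20 µM)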. 97,000 compounds, 0.13% hits. AID 693; in the data active means inhibition above about 34%, passing the limit was not always enough
FAK inh: FAK (human) kinase inhibition; 97,000 compounds, 0.84% hits; Q05397; AID 727; biochemical FAK kinase activity assay; inhibition, %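 (tested at 7 µM)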
Rev-RRE block: disrupts HIV-1 Rev binding to RRE RNA. Rev peptide-RRE RNA binding, FRET. inhibition, % at 8 µM. 97,000 compounds, 0.79% hits. AID 704;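 active means inhibition above the screen-wide mean plus 3 SD, cut at about 35% in these data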
Target sequence (P05866 whole entry, looked up): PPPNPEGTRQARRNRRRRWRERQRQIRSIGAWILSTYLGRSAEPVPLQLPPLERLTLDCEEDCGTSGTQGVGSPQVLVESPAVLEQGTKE
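Test system – labelled RRE RNA duplex and labelled Rev peptide · Reagent – labelled Rev peptide · Doses – one concentration, 8 µM nominal · Incubation – 5 + 15 min at 25 °C · Signal – FRET fluorescence readout · Read-out basis – % inhibition of FRET ratio versus controls · Control set – DMSO wells as 0% and neomycin B wells as 100% inhibition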
Redox H2O2 DR: redox cycling H2O2 generation counter-screen for Plk1 PBD; shares compounds with Plk1 PBD FP; DTT; EC50, µM; 120 tested, under 10 active; call rule not given here
FAK inh conf: confirmation of human focal adhesion kinase (FAK) inhibitors; shares compounds with FAK inh; FAK kinase biochemical inhibition assay; inhibition, % at 7 µM; 750 compounds, 28% hits; AID 794
Large screens that a line does not name were inactive (follow-up assays come after a bar, where shown); [ ] = remark or other dose. Most compounds without a hit are left out; they make up all but 5.3% or so of the library. Unless noted, no stated cut-off is given here; in the data, active means inhibition above about 19%; inactive means the rest.

CCC(Sc1nc2c(c(=O)n1CC)SC(C)C2)C(=O)OC (centres undefined)	none
COc1ccc(S(=O)(=O)N(C)CC(=O)NCc2cccnc2)cc1C	none
O=c1[nH]nnc2sc3c(c12)CCCC3	FAK inh 27 | FAK inh conf inactive
CCc1ccc2[nH]c(=O)c(CN(Cc3ccccc3OC)Cc3nnnn3Cc3ccco3)cc2c1	none
Cn1nnnc1SCCNC/C=C/c1ccccc1	none
COc1ccc(OC)c(NC(=O)c2ccccc2NS(=O)(=O)c2cccc3cccnc23)c1	none
CCc1cc(=O)oc2cc(C)c(CN3CCCC3)c(O)c12	FAK inh 29 | FAK inh conf inactive
Cc1ccc(-c2nnc(Cc3ccc(Cl)cc3)o2)cc1	none
CC(C)NC(=O)c1c2c(nc3ccccc13)CCCC2	none
COc1ccc2occ(C(C)=O)c2c1	none
Clc1ccc(CON/C=N/c2ncnc3sccc23)c(Cl)c1	none
COC(=O)Nc1ccc2ncn(C)c(=O)c2c1	none
CCOC(=O)Cn1nnnc1CN(Cc1ccc(OC)cc1)Cc1cc2cc(C)ccc2[nH]c1=O	none
CCN(CC)C(=O)CSc1nc2ccc(NC(=O)CSc3nnc(N)s3)cc2s1	FAK inh 21 (no result: Cav32 inh) | FAK inh conf inactive
O=C1CN(c2ccc(Br)cc2)C(=O)N1CC(=O)N1CCCc2ccccc21	Plk1 PBD FP 46 | Redox H2O2 DR inactive
CC(C)Cn1[nH]c2c3c(ccc2c1=O)C(=O)c1ccccc1C3=O	FAK inh 27 | FAK inh conf inactive
COC(=O)C1CCN(c2cc(=O)n(Cc3ccc(F)cc3)c(=O)[nH]2)CC1	none
CC1CCCC(NC2CCCCNC2=O)C1 (centres undefined)	Plk1 PBD FP 43 | Redox H2O2 DR inactive
CC1(C)Cc2c(sc3nn[nH]c(=O)c23)CO1	none
Cc1[nH]n2c(=O)cc(-c3ccc([N+](=O)[O-])cc3)nc2c1-c1ccccc1	Cav32 inh -4.4, Plk1 PBD FP 35 | Redox H2O2 DR inactive
CCOCCOC(=O)C1=C(C)NC2=C(C(=O)CC(c3cccs3)C2)C1c1ccsc1 (centres undefined)	FAK inh 22 | FAK inh conf 21
CCN1C(=O)/C(=C/c2nc3ccccc3c(=O)n2-c2ccccc2)c2ccccc21	Plk1 PBD FP 57 | Redox H2O2 DR inactive
CCc1ccc(NC(=O)CN2CCc3ccccc3C2)cc1	none
Cn1c(SCC(=O)Nc2ccc3nc(SCC(=O)N4CCCC4)sc3c2)nnc1-c1ccc(N)cc1	FAK inh 31 (no result: Cav32 inh) | FAK inh conf 32
CN1C(=O)/C(=C/c2ccccc2OCc2ccccc2F)NC1=S	FAK inh 21 (no result: Cav32 inh) | FAK inh conf inactive
CCOC(=O)c1c(C)c(C(=O)NCc2ccccc2OC)c(C)n1C	FAK inh 46 | FAK inh conf inactive
Cc1ccc(CNC(=O)CCOc2ccc(C(C)(C)C)cc2)cc1	none
N=c1oc2c3c4c(cc2cc1C(=O)Nc1ccccc1)CCCN4CCC3	Cav32 inh -11, FAK inh 29, Rev-RRE block 127[fluorescence artefact?] | FAK inh conf inactive
C/C(=C\C(=O)Nc1cc(C)on1)c1ccccc1	Plk1 PBD FP 40 | Redox H2O2 DR inactive
Cc1nc(NCc2ccco2)c2oc3ccccc3c2n1	FAK inh 24 (no result: Cav32 inh) | FAK inh conf inactive
Cc1ccc(N)c(C(O)(C(F)(F)F)C(F)(F)F)c1	none
CCOC(=O)Cc1csc(NC(=O)CSc2nnc(-c3ccc(F)cc3)o2)n1	Plk1 PBD FP 40 | Redox H2O2 DR inactive
COC(=O)c1sc2cnccc2c1N	FAK inh 24 | FAK inh conf inactive
COC(=O)c1ccccc1NC1=C/C(=N\S(=O)(=O)c2cccs2)c2ccccc2C1=O	Plk1 PBD FP 56 | Redox H2O2 DR inactive
O=C(COC(=O)c1ccc(Br)o1)Nc1ccc(S(=O)(=O)N2CCCC2)cc1	none
Nc1nnc(SCc2ccc(F)cc2)n1-c1ccccc1	none
CCOC(=O)C1CCN(C(C(=O)NC2CCCC2)c2ccc(C)cc2)CC1 (centres undefined)	none
O=c1c(O)c(-c2ccc3c(c2)OCO3)oc2ccccc12	FAK inh 20 (no result: Cav32 inh) | FAK inh conf inactive
O=C(Nc1cccc(Cl)c1N1CCCC1)c1cccc(-c2cc3ccccc3oc2=O)c1	none
CCCOc1ccc(/C=N/NC(=O)c2ccc(Cn3cc([N+](=O)[O-])cn3)o2)cc1	FAK inh 24 (no result: Cav32 inh) | FAK inh conf inactive
COc1ccc(COc2ccsc2C(=O)Nc2ccc(Cl)c(Cl)c2)cc1	FAK inh 25 | FAK inh conf inactive
Nc1ncnc2nc(SCc3ccc(Cl)cc3Cl)[nH]c12	FAK inh 25 (no result: Cav32 inh) | FAK inh conf inactive
O=C1Nc2ccccc2Nc2ncccc21	FAK inh 39 (no result: Cav32 inh) | FAK inh conf inactive
CCCc1cc(=O)n2[nH]c(C)c(-c3ccccc3)c2n1	none (no result: PLK1 inh, EphB4 antag, Plk1 PBD FP, FAK inh, Rev-RRE block)
COc1ccc(N(C)C2=NS(=O)(=O)c3ccccc32)cc1	Plk1 PBD FP 54 | Redox H2O2 DR inactive
NCCCC[C@H]1CNC(=O)C(=O)N1CCc1cccc(F)c1	none (no result: PLK1 inh, EphB4 antag, Plk1 PBD FP, FAK inh, Rev-RRE block)
CCCCCOC(=O)Cn1c(=O)oc2ccccc21	none (no result: PLK1 inh, EphB4 antag, Plk1 PBD FP, FAK inh, Rev-RRE block)
Cc1ccc2c(n1)sc1c(-c3ccc(Br)cc3)c(C#N)c(N)nc12	FAK inh 29 | FAK inh conf inactive
CCN1C(=O)CC(N2CCN(CC(=O)NC(C)C)CC2)C1=O (centres undefined)	none
O=C1NC2CCCCC2NC1CC(=O)N1CCN(c2ccccc2)CC1 (centres undefined)	none (no result: Cav32 inh)
N=c1n(CCN2CCOCC2)c2ccccc2n1CC(=O)c1ccc(Cl)c(Cl)c1	Cav32 inh -4.7, FAK inh 95 | FAK inh conf inactive
COC(=O)c1sccc1-c1ccc(C(=O)Nc2cccc(Cl)c2)o1	FAK inh 26 | FAK inh conf inactive
CCc1ccc2nc3n[nH]c(N)c3cc2c1	FAK inh 40 | FAK inh conf 20
CN1CCN(CC(=O)n2c3c(c4ccccc42)CCCC3)CC1	FAK inh 20 | FAK inh conf inactive
Cc1ccc(NC(=O)C2CC=CCC2C(=O)N2CCCCC2)cc1 (centres undefined)	Plk1 PBD FP 43 | Redox H2O2 DR inactive
O=C(c1ccc(-n2cnnn2)cc1)N1CCCCC1	Plk1 PBD FP 48 | Redox H2O2 DR inactive
CCCN1CCCc2cc(CN)ccc21	FAK inh 24, Rev-RRE block 46 | FAK inh conf inactive
C=C1CCN([C@H](C(=O)NCc2ccccc2)C(C)C)S(=O)(=O)c2ccccc21	none (no result: PLK1 inh, EphB4 antag, Plk1 PBD FP, FAK inh, Rev-RRE block)
O=C(Nc1nc2ccccc2s1)c1cc2c(s1)-c1ccccc1OC2	Plk1 PBD FP 53 | Redox H2O2 DR inactive
COC(=O)C[C@H]1c2cc(C(F)(F)F)ccc2S(=O)(=O)N1Cc1ccc(OC)cc1	none (no result: PLK1 inh, EphB4 antag, Plk1 PBD FP, FAK inh, Rev-RRE block)

Compound activity as filed in PubChem BioAssay.
